ChEMBL document CHEMBL3751835, “Discovery of the imidazole-derived GPR40 agonist AM-3189” (Bioorg Med Chem Lett, 2016)
pEC50: −log10 of the molar value. The source made the active and inactive calls. The rule behind the calls is not given here.

Tests used:
[1] = Half life in cynomolgus monkey at 0.5 mg/kg, iv; format: ADME, organism-based, Macaca fascicularis; conditions: in vivo
Outline: (§1)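 Oral doses given as a suspension in aqueous 1% Tween 80 in 1% methylcellulose; IV doses formulated in 10% N,N-dimethylacetamide, 10% ethanol, 30% propylene glycol, 50% sterile water. Animals per species: mouse n = 2 (plasma from two mice at each time point), rat n = 2, dog n = 3, cynomolgus monkey n = 3.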

[2] = Oral bioavailability in mouse at 5 mg/kg; format: ADME, organism-based; conditions: in vivo; outline: as §1
[3] = Oral bioavailability in dog at 2 mg/kg; format: ADME, organism-based, Canis lupus familiaris; conditions: in vivo; outline: as §1
[4] = Ratio of drug level in brain to plasma in rat at 5 mg/kg, po after 3 hrs; format: ADME, organism-based
[5] = Half life in mouse at 1 mg/kg, iv; format: ADME, organism-based; conditions: in vivo; outline: as §1
[6] = test system: Pancreatic islet; test: Induction of glucose-stimulated insulin release in human GPR40 knock-in mouse pancreatic islets by insulin ELISA in presence of 0.1% human serum albumin and glucose; format: functional
Outline: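 Islets were isolated from knock-in mice in which the mouse GPR40 gene is replaced by human GPR40. Glucose-stimulated insulin secretion was measured in buffer containing 16.7 mM glucose and 0.1% human serum albumin.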

[7] = molecular target: T1, Peroxisome proliferator-activated receptor gamma (Homo sapiens) (UniProt P37231); test: Activity at PPARgamma (unknown origin) by cell based assay
T1 sequence (whole entry): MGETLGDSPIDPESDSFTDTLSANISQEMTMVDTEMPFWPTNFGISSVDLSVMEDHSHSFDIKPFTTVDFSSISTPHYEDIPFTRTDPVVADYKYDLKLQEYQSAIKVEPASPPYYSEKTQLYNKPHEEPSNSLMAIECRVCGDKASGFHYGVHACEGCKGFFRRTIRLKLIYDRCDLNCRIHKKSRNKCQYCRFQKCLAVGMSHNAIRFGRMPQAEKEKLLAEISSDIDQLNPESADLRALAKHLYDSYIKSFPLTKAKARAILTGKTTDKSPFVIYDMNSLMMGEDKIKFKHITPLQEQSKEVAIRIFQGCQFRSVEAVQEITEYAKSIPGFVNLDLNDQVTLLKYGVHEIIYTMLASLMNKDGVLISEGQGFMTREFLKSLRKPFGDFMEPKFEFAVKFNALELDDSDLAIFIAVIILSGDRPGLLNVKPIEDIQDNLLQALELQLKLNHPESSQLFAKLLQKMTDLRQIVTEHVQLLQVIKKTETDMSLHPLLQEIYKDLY

[8] = molecular target: Free fatty acid receptor 1 (Mus musculus) (UniProt Q76JU9); test: Agonist activity at mouse GPR40 in presence of 0.01% human serum albumin
Free fatty acid receptor 1 (Mus musculus), sequence (Q76JU9 whole entry): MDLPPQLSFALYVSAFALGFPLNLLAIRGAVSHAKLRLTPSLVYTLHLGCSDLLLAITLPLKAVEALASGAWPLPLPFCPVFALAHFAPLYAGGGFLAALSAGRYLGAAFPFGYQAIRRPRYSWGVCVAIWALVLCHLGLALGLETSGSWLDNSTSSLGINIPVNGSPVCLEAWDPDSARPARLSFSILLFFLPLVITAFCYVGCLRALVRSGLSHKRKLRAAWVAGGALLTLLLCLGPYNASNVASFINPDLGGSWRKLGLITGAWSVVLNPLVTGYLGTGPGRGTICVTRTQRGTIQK

[9] = Volume of distribution at steady state in mouse at 1 mg/kg, iv; format: ADME, organism-based; conditions: in vivo, read-out: Vdss; outline: as §1
[10] = molecular target: T2, Peroxisome proliferator-activated receptor delta (Homo sapiens) (UniProt Q03181); test: Activity at PPARdelta (unknown origin) by cell based assay
T2 sequence (whole entry): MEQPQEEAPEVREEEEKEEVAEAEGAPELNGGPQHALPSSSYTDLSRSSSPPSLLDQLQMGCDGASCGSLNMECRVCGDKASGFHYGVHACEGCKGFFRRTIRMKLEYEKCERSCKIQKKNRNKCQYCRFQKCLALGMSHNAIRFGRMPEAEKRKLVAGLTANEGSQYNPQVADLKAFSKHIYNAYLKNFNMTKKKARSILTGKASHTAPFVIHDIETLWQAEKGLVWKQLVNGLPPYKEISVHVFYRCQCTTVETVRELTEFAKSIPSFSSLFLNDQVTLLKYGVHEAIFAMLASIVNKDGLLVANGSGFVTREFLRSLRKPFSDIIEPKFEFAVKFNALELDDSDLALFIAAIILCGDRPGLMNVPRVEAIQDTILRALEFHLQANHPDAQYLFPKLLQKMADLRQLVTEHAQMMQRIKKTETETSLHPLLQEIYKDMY

[11] = molecular target: Free fatty acid receptor 1 (Macaca fascicularis, UniProt Q76JV1); test: Agonist activity at cynomolgus monkey GPR40 in presence of 0.01% human serum albumin relative to AMG 837
Free fatty acid receptor 1, sequence (Q76JV1 whole entry): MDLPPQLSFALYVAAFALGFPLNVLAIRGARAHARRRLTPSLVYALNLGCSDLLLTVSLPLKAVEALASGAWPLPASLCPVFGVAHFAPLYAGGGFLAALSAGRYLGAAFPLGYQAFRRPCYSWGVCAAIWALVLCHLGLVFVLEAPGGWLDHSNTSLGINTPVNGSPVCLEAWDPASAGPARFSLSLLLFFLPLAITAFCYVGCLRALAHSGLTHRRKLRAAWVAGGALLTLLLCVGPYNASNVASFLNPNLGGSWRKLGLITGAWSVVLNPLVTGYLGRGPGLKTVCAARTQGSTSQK

[12] = Clearance in mouse at 1 mg/kg, iv; format: ADME, organism-based; conditions: in vivo; outline: as §1
[13] = test system: GPR40 (hamster, Mesocricetus auratus); test: Agonist activity at hamster GPR40 in presence of 0.01% human serum albumin
[14] = test system: MDR1; test: Efflux ratio of permeability from basolateral to apical over apical basolateral side in MDCK cells expressing MDR1; format: ADME, cell-based, Canis lupus familiaris; conditions: dog
[15] = molecular target: Free fatty acid receptor 1 (Macaca fascicularis) (UniProt Q76JV1); test: Agonist activity at cynomolgus monkey GPR40 in presence of 0.01% human serum albumin relative to AMG 837 relative to AMG 837
Free fatty acid receptor 1 (Macaca fascicularis), sequence (Q76JV1 whole entry): as above

[16] = Cmax in cynomolgus monkey at 5 mg/kg, po; format: ADME, organism-based, Macaca fascicularis; design: dose 5 mg/kg, route oral; conditions: in vivo; outline: as §1
[17] = test system: Mus musculus; test: Reduction of blood glucose AUC in human islet transplanted nude chimeric mouse at 1 and 10 mg/kg, po administered 1 hr prior to glucose challenge by OGTT; format: functional, organism-based
Outline: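 Nude mice had their endogenous pancreatic β-cells ablated with streptozotocin and were rescued to euglycemia by human islets transplanted under the kidney capsule. Compound was dosed before a glucose challenge, and the glucose AUC was determined.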

[18] = Clearance in cynomolgus monkey at 0.5 mg/kg, iv; format: ADME, organism-based, Macaca fascicularis; conditions: in vivo; outline: as §1
[19] = Cmax in dog at 2 mg/kg, po; format: ADME, organism-based, Canis lupus familiaris; design: dose 2 mg/kg, route oral; conditions: in vivo; outline: as §1
[20] = molecular target: Free fatty acid receptor 1 (Rattus norvegicus) (UniProt Q8K3T4); test: Agonist activity at rat GPR40 in presence of 0.01% human serum albumin relative to AMG 837
Free fatty acid receptor 1 (Rattus norvegicus), sequence (Q8K3T4 whole entry): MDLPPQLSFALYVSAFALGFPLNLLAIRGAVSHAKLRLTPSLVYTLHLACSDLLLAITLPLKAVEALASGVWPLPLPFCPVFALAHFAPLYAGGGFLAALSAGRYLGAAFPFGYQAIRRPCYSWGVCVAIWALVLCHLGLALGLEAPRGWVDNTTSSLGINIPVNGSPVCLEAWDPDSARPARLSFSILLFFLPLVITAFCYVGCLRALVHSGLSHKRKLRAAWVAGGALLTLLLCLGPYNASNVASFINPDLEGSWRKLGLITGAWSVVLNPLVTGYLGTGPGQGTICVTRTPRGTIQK

[21] = Half life in rat at 0.5 mg/kg, iv; format: ADME, organism-based; conditions: in vivo; outline: as §1
[22] = Cmax in mouse at 5 mg/kg, po; format: ADME, organism-based; design: dose 5 mg/kg, route oral; conditions: in vivo; outline: as §1
[23] = Half life in dog at 0.5 mg/kg, iv; format: ADME, organism-based, Canis lupus familiaris; conditions: in vivo; outline: as §1
[24] = molecular target: T3, Free fatty acid receptor 1 (Sus scrofa) (UniProt F1RM69); test: Agonist activity at pig GPR40 in presence of 0.01% human serum albumin
T3 sequence (whole entry): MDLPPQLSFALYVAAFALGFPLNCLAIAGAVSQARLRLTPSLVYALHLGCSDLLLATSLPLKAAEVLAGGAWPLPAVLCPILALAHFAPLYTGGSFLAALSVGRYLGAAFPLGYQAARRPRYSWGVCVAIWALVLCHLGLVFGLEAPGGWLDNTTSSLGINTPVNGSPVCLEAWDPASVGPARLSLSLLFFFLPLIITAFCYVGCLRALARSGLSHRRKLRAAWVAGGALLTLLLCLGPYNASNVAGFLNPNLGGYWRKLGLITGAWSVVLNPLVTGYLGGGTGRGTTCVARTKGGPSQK

[25] = organism: Canis lupus familiaris; test: Agonist activity at dog GPR40 in presence of 0.01% human serum albumin relative to AMG 837
[26] = test system: Mus musculus; test: Reduction of blood glucose AUC in human GPR40 knock-in chimeric mouse at 30 mg/kg, po administered 1 hr prior to glucose challenge by OGTT; format: functional, organism-based
Outline: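 Female human GPR40 knock-in mice, 28 weeks old, fasted 6 h, then dosed by oral gavage with compound formulated in 1% methylcellulose, 1% Tween-80. Glucose 2 g/kg was given by oral gavage 1 h after the drug. Blood glucose was read from tail-vein samples at several time points with a glucometer.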

Work on `Cc1cc(Cl)ccc1-c1cccc(COc2ccc([C@H](CC(=O)O)c3nccn3C)cc2)c1` yielded a half-life [1] of 456 min, a bioavailability [2] of 100% and a bioavailability [3] of 66%. The Kp at 3 h [4] was 0.04, the half-life [5] was 90 min and the Activity [6] was “Active”. The Activity [7] was “inactive”, the Activity [8] was “inactive” and the Vd [9] was 0.78 L/kg. The Activity [10] was “inactive”, the pEC50 [11] was 7.54 and the clearance [12] was 2.83 mL/min/kg. For the same compound, the Activity [13] was “inactive”, the efflux ratio [14] was 22 and the Emax [15] was 96%. The Cmax [16] was 1190 nM, the Activity [17] was “Active” and the clearance [18] was 4.5 mL/min/kg. It also gave a Cmax [19] of 4.4 µM, an Emax [20] of 41% and a half-life [21] of 96 min. For the same compound, the Cmax [22] was 4.89 µM, the half-life [23] was 306 min and the Activity [24] was “inactive”. The Emax [25] was 37% and the Activity [26] was “Active”.
